ABHD4 inh = ABHD4 inhibitors, primary screen, biochemical, fluorescence polarization, mouse; (Lyso)-N-acylphosphatidylethanolamine lipase (Mus musculus), Q8VD66; purified mABHD4, FP-Rh probe fluorescence polarization; inhibition, % at 8.92 µM; 370,000 compounds, 0.54% hits;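 active = inhibition exceeding the mean over every tested compound plus 3 SD, cut at about 30% in these data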;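 note: 0% = plate median of compound wells and 100% = S159A mutant with DMSO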
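Test system: mABHD4 protein; Read-out basis: % inhibition; Incubation: 45 min + 60 min at 25 °C; Repeats: single replicate; Technique: fluorescence polarization with parallel and perpendicular emission, 525/598 nm; Compound: 8.92 µM, single dose; Benchmarks: full inhibition S159A mutant plus DMSO, zero as sample-well median.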
HTRA1 inhibitor = HTRA1 serine protease inhibitors, primary screen, biochemical, fluorescence polarization, HTS | Q92743 | recombinant HTRA1, FP-rhodamine activity-based probe | inhibition, % at 5.96 µM | 340,000 compounds, 0.5% hits | AID 504803, 2011; in the data active = inhibition above about 36%;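 note: 0% = enzyme with DMSO and 100% = wells lacking enzyme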
TCR CD3 inh = inhibitors of human TCR-CD3 interaction, primary screen, biochemical, fluorescence, TAMRA-labeled TCR probe; inhibition, % at 9.4 µM; 360,000 compounds, 0.37% hits; in the data active = inhibition above about 19%;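 note: recombinant mutant TCR 2C K166C tagged with TAMRA read by polarization; 0% = receptor in buffer alone and 100% = receptor with positive control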
pPAFAH inh = pPAFAH enzyme inhibitors, primary screen, biochemical, fluorescence polarization, human; Platelet-activating factor acetylhydrolase (Homo sapiens), Q13093; recombinant pPAFAH, FP-rhodamine probe fluorescence polarization; inhibition, % at 3.39 µM; 330,000 compounds, 1.5% hits;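 active = inhibition above the mean inhibition across the screen plus 3 SD, cut at about 25% in these data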;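 note: inhibitors block binding of the rhodamine activity-based probe so polarization drops; 0% = enzyme with DMSO and 100% = wells lacking pPAFAH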
Target sequence (Q13093 whole entry, looked up): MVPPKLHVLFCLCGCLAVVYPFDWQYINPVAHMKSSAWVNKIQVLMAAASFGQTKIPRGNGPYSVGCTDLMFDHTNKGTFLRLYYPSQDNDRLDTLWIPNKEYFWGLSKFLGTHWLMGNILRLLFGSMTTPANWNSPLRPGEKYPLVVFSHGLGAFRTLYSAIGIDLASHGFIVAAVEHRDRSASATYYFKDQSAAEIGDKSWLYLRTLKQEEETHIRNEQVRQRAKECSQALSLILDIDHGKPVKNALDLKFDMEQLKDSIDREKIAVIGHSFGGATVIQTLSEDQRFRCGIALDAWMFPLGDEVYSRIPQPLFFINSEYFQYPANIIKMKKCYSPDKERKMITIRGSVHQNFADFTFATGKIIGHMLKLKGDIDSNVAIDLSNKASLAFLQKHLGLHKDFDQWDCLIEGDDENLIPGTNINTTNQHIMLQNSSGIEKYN
SIAE inh = human SIAE inhibitors, primary screen, biochemical, fluorescence polarization, FP-Rh probe, 1536-well HTS | SIAE FP-Rh probe binding | inhibition, % at 9.66 µM | 370,000 compounds, 0.69% hits | AID 1053197, 2014;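 active = inhibition above a cutoff: mean of compounds within the control limits plus 3 SD of those, cut at about 17% in these data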;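 note: 0% = plate median of compound wells and 100% = probe without SIAE protein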
* = called active by the depositor; . = no result given. Most compounds without a hit are left out; they make up all but 2.3% or so of the library.

SMILES | ABHD4 inh | HTRA1 inhibitor | TCR CD3 inh | pPAFAH inh | SIAE inh
CCOc1ccc(NS(=O)(=O)c2ccc(C(=O)N3CCN(c4ncccn4)CC3)cc2)cc1 | -3.9 | 1.6 | -4.8 | 26.7* | 16.0
CCCCCCCCN1[C@@H](CC(=O)O)c2cc(C(F)(F)F)ccc2S1(=O)=O | -10.9 | -13.7 | -3.2 | 8.2 | 1.9
Oc1cccc(NC(=S)N=Nc2c(O)[nH]c3ccc(Br)cc23)c1 | 21.9 | 9.9 | -2.0 | 28.4* | 9.4
O=C(NC(=S)Nc1cc([N+](=O)[O-])ccc1O)c1ccc2c(c1)OCO2 | 6.0 | 3.8 | 0.6 | 29.4* | -4.3
COc1ccc(NS(=O)(=O)c2cc(NC(=O)c3ccccn3)ccc2OC)cc1Br | -39.8 | -39.1 | -8.4 | -0.8 | -32.3
Nc1nonc1C(=O)NCCN=Cc1cc(Cc2ccccc2)cc(Br)c1O | . | 13.3 | . | 32.7* | .
Oc1ccc2ccccc2c1CNc1ccc2ccccc2c1 | 39.7* | 23.6 | 8.4 | . | 8.2
O=C(Nc1cccc(S(=O)(=O)N2CCOCC2)c1)c1c2c(nc3ccccc13)CCC2 | 0.8 | 10.4 | 5.5 | 26.7* | 5.3
C=CCN1C(=O)C(Cc2ccc(OC)cc2)S/C1=N/N=C/c1ccco1 (stereo not drawn) | -4.3 | -14.8 | 0.8 | 27.6* | -1.7
COC(=O)[C@]12C[C@H](CC(=O)NCc3cccc(C(F)(F)F)c3)C(=O)N(CCC3=CCCCC3)C1=C[C@H](C(C)(C)C)O[C@@H]2C | -1.6 | . | 3.6 | . | -7.2
COC(=O)C(C)Sc1ncnc2c1c(-c1ccccc1)cn2-c1ccc(OC)cc1 (stereo not drawn) | -12.4 | -30.0 | 1.5 | 16.8 | -0.3
CCc1c(O)nc(SCC(=O)c2ccccc2)n(-c2ccccc2)c1=O | 0.4 | 7.7 | 1.8 | 26.2* | 5.1
Cc1cc(=O)n2[nH]c(SCc3ccc(Cl)cc3)nc2n1 | -5.2 | -0.7 | -2.5 | 26.2* | -0.1
O=C(NCCc1c[nH]c2ccccc12)OCc1cn(Cc2ccccc2F)nn1 | 1.1 | . | . | . | 4.0
CC1(C(=O)Nc2cccc(OC(F)(F)F)c2)Cc2c(-c3cccc(C(N)=O)c3)ccnc2O1 (stereo not drawn) | -20.6 | . | -1.1 | . | -17.3
O=C1N=c2ccc(Br)cc2=C1c1sc(=S)n(NS(=O)(=O)c2ccccc2)c1O | 25.5 | -1.8 | 12.8 | 0.9 | 11.5
Nc1nonc1C(=O)NCCN=Cc1ccccc1O | 7.6 | 5.0 | 2.7 | 0.3 | -2.9
Cc1cccc(Nc2nc(-c3c(C)nc4ccccn34)cs2)c1 | 28.2 | 6.2 | 8.8 | 30.4* | 8.0
CCc1ccc(-c2cn(C3CCCCC3)c(=S)[nH]2)cc1 | 25.1 | -1.8 | -12.5 | 29.6* | 4.3
COc1ccc(-n2cc(-c3ccccc3)c3c(NCCOCCO)ncnc32)cc1 | -0.5 | 1.4 | -1.3 | 28.2* | -3.4
CCCCC/C=C\C/C=C\C/C=C\C/C=C\CCCC(=O)O | . | . | . | 46.8* | .
Cn1cccc1/C=N/N1CCN(Cc2ccccc2)CC1 | 4.1 | 4.1 | -0.9 | 3.7 | 6.2
Cc1ccc(S(=O)(=O)N2CCOCC2)cc1NC(=O)COC(=O)CNC(=O)c1ccc(Oc2ccccc2)cc1 | -7.5 | -6.9 | -0.1 | 28.4* | -8.3
CCCC1CCC2(CC1)CCC2OC(=O)Nc1cccc(Cl)c1 (stereo not drawn) | -22.0 | . | . | . | 5.1
O=C(COC(=O)c1ccccc1Cl)NC1CCCCCC1 | -1.6 | -4.1 | 0.3 | 31.1* | -0.1
SMILES | ABHD4 inh | HTRA1 inhibitor | TCR CD3 inh | pPAFAH inh | SIAE inh
CCOC(=O)C1=NOC(C(C)=O)(C(=O)NC2CCCC2)C1 (stereo not drawn) | -4.5 | . | . | . | -1.2
O=c1/c(=C\c2cc([N+](=O)[O-])cc([N+](=O)[O-])c2O)sc2nc3ccccc3n12 | . | 6.1 | . | 25.6* | .
CCc1ccc(N2CC(C(=O)N/N=C/c3ccccc3OC)CC2=O)cc1 (stereo not drawn) | -3.0 | -22.8 | -7.5 | 4.1 | 7.8
CCOC(=O)c1c(N)sc2c1CCC1C(=O)N(C3CCCCC3)C(=O)C21 (stereo not drawn) | 19.0 | -2.8 | -12.2 | 34.1* | 3.4
COC(=O)[C@]12CCCCC=C1N(Cc1cccc3ccccc13)C(=O)[C@H](CC(=O)N1CCCC1)C2 | 3.7 | . | 2.2 | . | -1.5
O=C(CSc1nnc(-c2ccncc2)n1-c1ccc(Br)cc1)c1ccccc1 | 3.6 | . | . | . | -5.1
COC[C@@H]1CCCN1c1cccc2c1S(=O)(=O)N1CC[C@H](C1)O2 | -4.1 | . | . | . | 5.6
O=C(NN=C1CCCC1)c1cc(Cl)cc(Cl)c1O | 15.8 | 9.8 | 3.0 | 33.6* | 1.6
O=C(NCc1ccc(C(F)(F)F)cc1)O[C@H]1CC[C@@]23CCCN2C(=O)CCC[C@H]3C1 | -0.1 | . | . | . | -5.2
Cn1ccnc1CN1CCC[C@]2(CC[C@H](CCC#N)O2)C1 | 0.4 | . | . | . | -3.9
CC1(C(=O)NS(=O)(=O)c2cccc(F)c2)CCN1C(=O)CC1CCCCC1 (stereo not drawn) | 3.1 | . | 2.9 | . | 0.5
O=C(Nc1ccccc1Cl)c1cc(S(=O)(=O)N2CCCCC2)ccc1N1CCOCC1 | 5.5 | -10.0 | -8.3 | -2.0 | 3.2
NC(=S)N/N=C/c1cccc(O)c1O | 15.4 | 8.2 | -7.5 | 32.4* | 9.3
O=C(c1ccc(Cl)cc1)N1CCN(c2ccccn2)CC1 | 1.5 | . | . | . | -0.8
Cc1ccc(CN2C(C(=O)NC3CCCC3)CSCCS2(=O)=O)cc1 (stereo not drawn) | 6.4 | . | . | . | -5.9
CSc1ccc(S(=O)(=O)NCCSC(C)(C)C)cc1 | -0.2 | 0.3 | 6.6 | 27.9* | -0.5
COc1ccc(Cn2ccc3ccc(-c4ccc5ccn(C(=O)c6ccccc6C)c5c4)cc32)cc1 | -0.9 | . | . | . | -6.5
O=C(NC(=S)NNC(=O)c1ccccc1F)c1cccnc1 | 9.9 | . | 18.1 | 6.5 | -0.8
Cc1ccc(NC2=C/C(=N\S(=O)(=O)c3cccs3)c3ccccc3C2=O)c(C)c1 | . | 53.4* | . | 29.3* | .
CCN1CCc2c(sc(NC(=O)c3ccc(S(=O)(=O)N4CCOCC4)cc3)c2C(N)=O)C1 | 1.4 | -2.3 | 9.3 | -5.3 | -4.4
CCOC(=O)CC(c1ccc(N)cc1)n1c(C)ccc1C (stereo not drawn) | 6.2 | 4.4 | 5.2 | -1.1 | 13.0
